KCNK3 inh: human KCNK3 channel inhibition, primary screen. B-score at 10 µM. CHO-KCNK3 thallium flux, FluxOR fluorescence; hits give low values. 340,000 compounds, 0.84% hits;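 active means B-score under library mean minus 4 SD, starting fluorescence ratio at most library mean plus 5 SD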;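 further: more negative B-score means stronger inhibition of thallium flux through KCNK3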
hERG rescue: shields human hERG channel from block by proarrhythmic agents. CHO-hERG, FluxOR thallium flux, dofetilide IC70 present. activation (rescue from dofetilide block), less the hit threshold, % at 10 µM. 310,000 compounds, 0.51% hits. AID 1511;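 active means activation above the mean of controls blocked by dofetilide plus 5 SD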;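 further: thallium influx through hERG after potassium depolarization seen as dye fluorescence rise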
Target sequence (Q12809 whole entry, looked up): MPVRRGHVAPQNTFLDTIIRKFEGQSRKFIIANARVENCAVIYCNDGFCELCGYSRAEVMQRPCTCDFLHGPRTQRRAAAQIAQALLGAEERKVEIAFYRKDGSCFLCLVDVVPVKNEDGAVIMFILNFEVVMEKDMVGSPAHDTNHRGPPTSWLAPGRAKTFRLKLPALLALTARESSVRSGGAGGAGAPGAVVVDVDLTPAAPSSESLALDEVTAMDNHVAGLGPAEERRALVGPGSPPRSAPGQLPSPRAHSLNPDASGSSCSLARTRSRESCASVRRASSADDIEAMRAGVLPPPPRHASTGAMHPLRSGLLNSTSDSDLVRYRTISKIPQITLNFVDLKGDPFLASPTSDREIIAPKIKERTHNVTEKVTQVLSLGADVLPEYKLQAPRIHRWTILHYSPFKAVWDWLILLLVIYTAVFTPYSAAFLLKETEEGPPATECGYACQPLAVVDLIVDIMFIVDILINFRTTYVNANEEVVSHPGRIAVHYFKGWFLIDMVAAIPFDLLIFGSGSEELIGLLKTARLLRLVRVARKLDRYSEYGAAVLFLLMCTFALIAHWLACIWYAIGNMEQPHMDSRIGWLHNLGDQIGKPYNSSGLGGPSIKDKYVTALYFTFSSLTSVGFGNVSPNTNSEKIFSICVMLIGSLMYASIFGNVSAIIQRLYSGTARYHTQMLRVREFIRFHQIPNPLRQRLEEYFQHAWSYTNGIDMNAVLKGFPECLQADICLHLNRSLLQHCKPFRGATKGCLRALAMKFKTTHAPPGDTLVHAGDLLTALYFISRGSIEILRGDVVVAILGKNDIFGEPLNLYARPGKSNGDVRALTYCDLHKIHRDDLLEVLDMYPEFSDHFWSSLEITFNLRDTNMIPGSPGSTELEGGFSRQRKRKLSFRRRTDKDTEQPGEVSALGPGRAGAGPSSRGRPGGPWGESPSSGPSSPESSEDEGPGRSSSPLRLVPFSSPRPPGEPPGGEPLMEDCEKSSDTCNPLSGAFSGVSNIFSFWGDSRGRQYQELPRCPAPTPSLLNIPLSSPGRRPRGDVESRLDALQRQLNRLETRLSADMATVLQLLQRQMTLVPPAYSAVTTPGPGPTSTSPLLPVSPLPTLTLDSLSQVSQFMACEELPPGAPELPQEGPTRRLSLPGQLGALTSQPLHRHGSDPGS
KCNK9 inh: human KCNK9 channel inhibition; 310,000 compounds, 1.2% hits; HEK293 KCNK9, FluxOR thallium flux fluorescence; hits give low values; B-score at 10 µM; AID 488922; Q9NPC2;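 active means ratio B-score over 3 SD below the library mean, with starting fluorescence within 5 SD of its mean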;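 further: negative B-score means less thallium flux so channel inhibition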
KCNQ1 inh: inhibitors of human KCNQ1 potassium channel; CHO-K1 KCNQ1, FluxOR thallium flux fluorescence; hits give high values; B-score at 10 µM; 310,000 compounds, 1.3% hits;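 active means compounds whose thallium flux B-score, printed positive for inhibition, exceeds three library SD while starting fluorescence stays within three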;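 further: channel opened by potassium depolarization with thallium stimulus after 20 min compound exposure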
Kir21 block: blocks the mouse Kir2.1 inward-rectifier potassium channel | B-score at 10 µM | HEK293-Kir2.1, FluxOR thallium flux fluorescence; hits give low values | P35561 | 310,000 compounds, 0.85% hits;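 active means fluorescence ratio B-score at or below minus 3 SD of library scores, with starting-brightness B-score within 2 SD, cut at about -4.2 in these data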;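 further: channel flux triggered by added potassium and thallium sulfate stimulus; B-score of peak minus minimum fluorescence over baseline after thallium stimulus; more negative B-score means stronger Kir2.1 block with less thallium influx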
KCNQ1 pot: potentiators or activators of human KCNQ1 potassium channel. P51787. CHO-K1 KCNQ1, thallium flux FluxOR fluorescence; hits give high values. B-score at 10 µM. 310,000 compounds, 0.35% hits;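 active means fluorescence ratio B-score, a plate-corrected score, at least three library SD, with initial intensity B-score within 5 SD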
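System: Stable KCNQ1 CHO-K1 line | Incubation: 90 min dye loading and 20 min compound exposure, both at room temperature | Measure: Ratio B score | Medium: Assay buffer for compound exposure, DMSO matched across wells | Compound dosing: Single-concentration screen | Probe or stimulus: K+/Tl+ depolarizing stimulus | Measured by: Kinetic FluxOR fluorescence, 10 s baseline plus 110 s post-stimulus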
Active calls of the source: *; i = inactive; / = no result shown. Rows were chosen to be rich in hits. Some 3.7% of all compounds tested hit in one or more screens of this group.

SMILES	KCNK3 inh	hERG rescue	KCNK9 inh	KCNQ1 inh	Kir21 block	KCNQ1 pot
CCOC(=O)CCNCc1ccc(OC)c(OC)c1	i	-9	i	i	-0.12	i
COc1ccc(Nc2cc(C)c3c(O)cccc3n2)cc1	i	-14	i	i	-13*	i
C=CCN(CC=C)C(=O)COn1nnc2ccc(S(=O)(=O)N3CCOCC3)cc21	i	-7	i	i	-0.2	i
COc1ccc2cc(C(=O)C3CCCN(C(=O)c4cccnc4)C3)ccc2c1 (stereo unspecified)	i	-11	i	i	1.4	i
Cc1ccc(NC(=O)CN2CCc3cc4c(cc3C2)OCCCO4)cc1	i	-8	i	i	0.36	i
COc1ccc(OC)c(-c2cc(C(=O)N3CCc4ccccc4C3)no2)c1	i	-10	i	6*	1.6	i
Cc1nc(Sc2ccc(Br)cc2)c(C#N)c(C)c1[N+](=O)[O-]	i	-8	i	i	-2.1	i
CCCn1c(=N)n(CC(=O)C(C)(C)C)c2ccccc21	i	-5	i	6*	0.01	i
COc1ccc(S(=O)(=O)N2CCCc3ccccc32)cc1OC	i	-10	i	i	-5.3*	i
Nn1c(SCc2ccccc2F)nnc1-c1ccncc1	i	-4	i	i	0.89	i
Cc1cccc(NS(=O)(=O)c2ccc(C)c(NS(=O)(=O)c3cccs3)c2)c1	i	/	/	/	/	/
Cc1nc(SC(C)C(=O)Nc2cccc(C(F)(F)F)c2)c2c(C)c(C(=O)O)sc2n1 (stereo unspecified)	i	-11	i	i	-0.53	i
O=C(Nc1ccccn1)c1cc(-c2ccc(Cl)s2)nc2ccccc12	i	/	/	/	/	/
CC(=O)Nc1cccc(NC(=O)c2c(-c3c(Cl)cccc3Cl)noc2C)c1	i	-5	i	i	2.2	i
CC(C)C1C(c2ccccc2)NC(c2ccccc2)CC1(O)c1ccc(F)cc1 (stereo unspecified)	i	-19	i	7*	-1.2	i
CCN(Cc1ccncc1)C(=O)c1ccc(C)c(S(=O)(=O)N2CCCCC2)c1	i	/	/	/	/	/
Cc1nc2ccccc2nc1N1CCCCC1	i	/	/	/	/	/
CCOC(=O)c1c(-c2ccccc2)oc2ccc(O)c(CN(C)C)c12	i	-6	i	i	-6.4*	i
CCc1c(C)sc2nc(C(C)C)nc(SCC(=O)N3CCc4ccccc4C3)c12	/	-7	i	9*	0.01	i
CC(C)n1c(O)c(N=NC(=O)C2COc3ccccc3O2)c2ccccc21 (stereo unspecified)	i	23*	i	i	0.01	i
O=C(NC(=S)N1CCCCCC1)c1ccc(Cl)cc1Cl	i	7.0*	i	i	-0.68	21*
S=c1nc(-c2ccc(Br)cc2)[nH]c2ccccc12	i	32*	i	i	1.2	111*
O=C(Nc1ccc(F)cc1)NC1CCN(Cc2ccccc2)CC1	i	-11	i	i	-5.2*	i
COc1ccc(NC(=O)COC(=O)c2cc(C)oc2C)cc1OC	i	/	/	/	/	/
COc1cc(/C=C(/C#N)C(=O)NCc2ccccc2)cc(OC)c1OC	i	-8	i	i	0.12	i
CC(C)Cn1c(SCC(=O)N2CCCc3ccccc32)nc2ccccc2c1=O	/	-10	i	6*	-0.05	i

High-throughput results (PubChem BioAssay)
